The text below walks through data of ChEMBL document CHEMBL1137858, “Formation of squaric acid amides of anthracycline antibiotics. Synthesis and cytotoxic properties” (Bioorg Med Chem Lett, 2004).

The subject of assay [1] is MCF7. Kind of assay: Percent control of human mammary adenocarcinoma MCF-7 cell line proliferation at 3 ng/mL. It is filed as functional. The method in brief:
(§1)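 MCF-7 human mammary adenocarcinoma cells (5 · 10^3) seeded in 24-well plates in RPMI-1640 with 10% fetal calf serum, penicillin (50 unit/mL) and streptomycin, 37 C, 5% CO2. Compounds added 3 h after plating. After 24 h exposure, medium replaced and cultures incubated a further 72 h. Cell population measured by MTT absorbance. IC50 values calculated from the data.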

The test system of assay [2] is MCF7. Kind of assay: Percent control of human mammary adenocarcinoma MCF-7 cell line proliferation at 30 ng/mL. It is filed as functional. The method in brief: as §1
For assay [3], the system named is MCF7. As to the kind of experiment: Percent control of human mammary adenocarcinoma MCF-7 cell line proliferation at 300 ng/mL. It is filed as functional. Summed up:
as §1

The subject of assay [4] is MCF7. As to the kind of experiment: Concentration required to inhibit proliferation of human mammary adenocarcinoma MCF-7 cell line was determined using MTT assay. It is filed as functional, cell-based. Summed up:
as §1
(Tetrazolium assays rely on reduction of a dye to a coloured formazan, in cell work by metabolically active cells.)

Assay [5] deals with MCF7. As to the kind of experiment: Percent control of human mammary adenocarcinoma MCF-7 cell line proliferation at 0.3 ng/mL. It is filed as functional. Summed up: as §1

The IC50 is the concentration needed to halve the response being measured. A high value points to weaker potency in that assay.

Values after ≈ are worked out from the molar mass of the structure shown.

Regarding `COc1cccc2c1C(=O)c1c(O)c3c(c(O)c1C2=O)C[C@@](O)(C(C)=O)C[C@@H]3OC1CC(Nc2c(OC)c(=O)c2=O)C(O)C(C)O1` (stereo in doubt; 5), the Control with MCF7 [1] was 85%; in the assay with MCF7 [2], 74.7%; with MCF7 [3] it was 77.8%. The half-maximal inhibitory concentration (IC50) in the assay with MCF7 [4] was over 0.3 µg/mL.
The corresponding values for `COc1cccc2c1C(=O)c1c(O)c3c(c(O)c1C2=O)C[C@@](O)(C(=O)CO)C[C@@H]3OC1CC(/N=c2/c(O)c(O)/c2=N/C2CC(O[C@@H]3C[C@@](O)(C(=O)CO)Cc4c(O)c5c(c(O)c43)C(=O)c3c(OC)cccc3C5=O)OC(C)C2O)C(O)C(C)O1` (stereo partly drawn) are 88%, 84.5%, 68.4% and over 0.3 µg/mL.
The corresponding values for `COc1c(NC2CC(O[C@H]3C[C@](O)(C(C)=O)Cc4c(O)c5c(c(O)c43)C(=O)c3c(O)cccc3C5=O)OC(C)C2O)c(=O)c1=O` (stereo partly drawn) are 89.7%, 81%, 46.3% and 0.299 µg/mL (≈ 0.48 µM).
The corresponding values for `COc1cccc2c1C(=O)c1c(O)c3c(c(O)c1C2=O)C[C@@](O)(C(=O)CO)C[C@@H]3OC1CC(/N=c2/c(O)c(O)/c2=N\CCCCCC/N=c2\c(O)c(O)\c2=N\C2CC(O[C@H]3C[C@](O)(C(=O)CO)Cc4c(O)c5c(c(O)c43)C(=O)c3c(OC)cccc3C5=O)OC(C)C2O)C(O)C(C)O1` (stereo partly drawn) are 87%, 86.1%, 82.4% and over 0.3 µg/mL.
For `COc1cccc2c1C(=O)c1c(O)c3c(c(O)c1C2=O)C[C@@](O)(C(C)=O)C[C@@H]3OC1CC(/N=c2/c(O)c(O)/c2=N\CCCCCC/N=c2\c(O)c(O)\c2=N\C2CC(O[C@H]3C[C@](O)(C(C)=O)Cc4c(O)c5c(c(O)c43)C(=O)c3c(OC)cccc3C5=O)OC(C)C2O)C(O)C(C)O1` (stereo partly drawn), the results for the Control in the assay on MCF7 [1], in the assay with MCF7 [2] and in the assay with MCF7 [3] were 104%, 50% and 32%, respectively. Moreover, in the assay on MCF7 [4], the IC50 stood at 0.087 µg/mL (≈ 0.0655 µM).
Regarding `COc1cccc2c1C(=O)c1c(O)c3c(c(O)c1C2=O)C[C@@](O)(C(=O)CO)C[C@@H]3O[C@H]1C[C@H](N)[C@H](O)[C@H](C)O1.Cl` [DOXORUBICIN HYDROCHLORIDE], the Control was found to be 41% in the assay on MCF7 [1], 35.3% in the assay with MCF7 [2], 74.7% in the assay with MCF7 [5] and 14.9% in the assay with MCF7 [3].
For the compound `COc1cccc2c1C(=O)c1c(O)c3c(c(O)c1C2=O)C[C@@](O)(C(C)=O)C[C@@H]3OC1CC(/N=c2/c(O)c(O)/c2=N/C2CC(O[C@@H]3C[C@@](O)(C(C)=O)Cc4c(O)c5c(c(O)c43)C(=O)c3c(OC)cccc3C5=O)OC(C)C2O)C(O)C(C)O1` (stereo partly drawn), the Control in the assay with MCF7 [1] came to 72.7%; in the assay on MCF7 [2], 60.7%; in the assay with MCF7 [3], 42%. Besides, in the assay on MCF7 [4], inhibition was half-maximal at 0.109 µg/mL (≈ 0.0958 µM) (IC50).
Regarding `CC(=O)[C@]1(O)Cc2c(O)c3c(c(O)c2[C@@H](OC2CC(N)C(O)C(C)O2)C1)C(=O)c1c(O)cccc1C3=O.Cl` (stereo partly drawn), the Control is on record as 93.2% with MCF7 [1], 77% with MCF7 [2], 107% with MCF7 [5] and 9.1% in the assay on MCF7 [3]. The same compound registered a 50% inhibitory concentration (IC50) with MCF7 [4] of 0.0483 µg/mL.
